Converted amounts (≈) assume the structure as drawn.
How the values were obtained:
Assay type in all cases: functional
Lewia infectoria = assay: Antimicrobial activity against Alternaria infectoria by broth microdilution method
Outline: (§1)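 Clinical mould isolates, tested by broth microdilution using the AFST-EUCAST reference method for filamentous fungi. For echinocandins, the endpoint was the minimum effective concentration: the lowest drug concentration giving aberrant hyphal growth, read with an inverted microscope.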

Beauveria bassiana = assay: Antimicrobial activity against Beauveria bassiana by broth microdilution method; outline: as §1
Pichia norvegensis = assay: Antimicrobial activity against Candida norvegensis by broth microdilution method
Outline: (§2)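 Clinical isolates from human patients, tested by broth microdilution using the AFST-EUCAST reference procedure for fermentative yeasts. The MIC was read per that reference method.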

Lecythophora hoffmannii = assay: Antimicrobial activity against Lecythophora hoffmannii by broth microdilution method; conditions: Coniochaeta hoffmannii
Outline: (§3)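 Filamentous fungus clinical isolates tested by the AFST-EUCAST reference broth microdilution method for moulds. For echinocandins, the endpoint was the minimum effective concentration: the lowest drug concentration giving aberrant hyphal growth, read with an inverted microscope.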

Cladosporium = assay: Antimicrobial activity against Cladosporium spp. by broth microdilution method; outline: as §1
Candida parapsilosis = assay: Antimicrobial activity against Candida parapsilosis by broth microdilution method; conditions: Lodderomyces parapsilosis; outline: as §2
Kluyveromyces marxianus = assay: Antimicrobial activity against Candida kefyr by broth microdilution method; outline: as §2
Trichosporon jirovecii = assay: Antimicrobial activity against Trichosporon jirovecii by broth microdilution method; conditions: Cutaneotrichosporon jirovecii
Outline: (§4)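 Nonfermentative yeast clinical isolates (Rhodotorula, Trichosporon) tested by broth microdilution. The EUCAST yeast recommendations were followed strictly, with one minor modification to improve growth. MIC was read as the endpoint.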

Saccharomyces cerevisiae = assay: Antimicrobial activity against Saccharomyces cerevisiae by broth microdilution method
Torulaspora delbrueckii = assay: Antimicrobial activity against Candida coliculosa by broth microdilution method; outline: as §2
Neurospora sitophila = assay: Antimicrobial activity against Chrysonilia sitophila by broth microdilution method; outline: as §1
[1] = tested on: Scopulariopsis brevicaulis; assay: Antimicrobial activity against Scopulariopsis brevicaulis by broth microdilution method; outline: as §3
Fusarium proliferatum = assay: Antimicrobial activity against Fusarium proliferatum by broth microdilution method; outline: as §1
Rhodotorula mucilaginosa = assay: Antimicrobial activity against Rhodotorula mucilaginosa by broth microdilution method; outline: as §4
[2] = tested on: Cunninghamella bertholletiae; assay: Antimicrobial activity against Cunninghamella bertholletiae by broth microdilution method; outline: as §1
Exophiala dermatitidis = assay: Antimicrobial activity against Exophiala dermatitidis by broth microdilution method
Fusarium verticillioides = assay: Antimicrobial activity against Fusarium verticillioides by broth microdilution method; outline: as §3
[3] = tested on: Kazachstania pintolopesii; assay: Antimicrobial activity against Candida pintolopesii by broth microdilution method; conditions: Arxiozyma pintolopesii; outline: as §2
Trichosporon dermatis = assay: Antimicrobial activity against Trichosporon dermatis by broth microdilution method; conditions: Cutaneotrichosporon dermatis; outline: as §4
[4] = tested on: Meyerozyma guilliermondii; assay: Antimicrobial activity against Candida guilliermondii by broth microdilution method; outline: as §2
Aspergillus fumigatus = assay: Antimicrobial activity against Aspergillus fumigatus by broth microdilution method; outline: as §1
Paecilomyces variotii = assay: Antimicrobial activity against Paecilomyces variotii by broth microdilution method; outline: as §3
Wickerhamomyces anomalus = assay: Antimicrobial activity against Candida pelliculosa by broth microdilution method; conditions: Hansenula anomala; outline: as §2
[5] = tested on: Cladophialophora bantiana; assay: Antimicrobial activity against Cladophialophora bantiana by broth microdilution method; outline: as §1
Rhodotorula glutinis = assay: Antimicrobial activity against Rhodotorula glutinis by broth microdilution method; outline: as §4
Scytalidium hyalinum = assay: Antimicrobial activity against Scytalidium hyalinum by broth microdilution method; conditions: Neoscytalidium hyalinum; outline: as §3
Candida albicans = assay: Antimicrobial activity against Candida albicans by broth microdilution method; outline: as §2
[6] = Antimicrobial activity against Rhizopus microsporus by broth microdilution method; outline: as §3
Fusarium reticulatum = assay: Antimicrobial activity against Fusarium reticulatum by broth microdilution method; outline: as §3
Alternaria alternata = assay: Antimicrobial activity against Alternaria alternata by broth microdilution method; outline: as §1
Trichosporon asahii = assay: Antimicrobial activity against Trichosporon asahii by broth microdilution method; outline: as §4
Rhizomucor = assay: Antimicrobial activity against Rhizomucor spp.by broth microdilution method; outline: as §3
Fusarium oxysporum = assay: Antimicrobial activity against Fusarium oxysporum by broth microdilution method; outline: as §1
Aspergillus terreus = assay: Antimicrobial activity against Aspergillus terreus by broth microdilution method; outline: as §1
Trichosporon domesticum = assay: Antimicrobial activity against Trichosporon mycotoxinivorans by broth microdilution method; conditions: Apiotrichum domesticum
Outline: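 Spanish human clinical isolates were tested as nonfermentative yeasts by broth microdilution. The method strictly followed the EUCAST recommendations, with a minor modification to improve growth, and the read-out was the MIC.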

[7] = Antimicrobial activity against Hormographiella aspergillata by broth microdilution method; conditions: Coprinopsis cinerea; outline: as §3
Paecilomyces lilacinus = assay: Antimicrobial activity against Paecilomyces lilacinus by broth microdilution method; conditions: Purpureocillium lilacinum; outline: as §3
Candida orthopsilosis = assay: Antimicrobial activity against Candida orthopsilosis by broth microdilution method; conditions: Lodderomyces orthopsilosis; outline: as §2
Candida metapsilosis = assay: Antimicrobial activity against Candida metapsilosis by broth microdilution method; conditions: Lodderomyces metapsilosis; outline: as §2
[Candida] intermedia = Antimicrobial activity against Candida intermedia by broth microdilution method; conditions: Sungouiella intermedia; outline: as §2
Scedosporium apiospermum = assay: Antimicrobial activity against Scedosporium apiospermum by broth microdilution method; outline: as §3
Aspergillus sclerotiorum = assay: Antimicrobial activity against Aspergillus sclerotiorum by broth microdilution method; outline: as §1
Aspergillus ustus = assay: Antimicrobial activity against Aspergillus ustus by broth microdilution method; outline: as §1
Fennellia nivea = assay: Antimicrobial activity against Aspergillus niveus by broth microdilution method; outline: as §1
Lomentospora prolificans = assay: Antimicrobial activity against Scedosporium prolificans by broth microdilution method; outline: as §3

C[C@@H]1[C@H](O)[C@@H](C)/C=C/C=C/C=C/C=C/C=C/C=C/C=C/[C@H](O[C@@H]2O[C@H](C)[C@@H](O)[C@H](N)[C@@H]2O)C[C@@H]2O[C@](O)(C[C@@H](O)C[C@@H](O)[C@H](O)CC[C@@H](O)C[C@@H](O)CC(=O)O[C@H]1C)C[C@H](O)[C@H]2C(=O)O [AMPHOTERICIN B]
MIC50 (Lewia infectoria): 0.06 µg/mL (≈ 0.0649 µM) | MIC90 (Lewia infectoria): > 16 µg/mL | MIC50 (Beauveria bassiana): 0.5 µg/mL (≈ 0.541 µM) | MIC90 (Beauveria bassiana): > 16 µg/mL | MIC50 (Pichia norvegensis): 0.12 µg/mL (≈ 0.13 µM) | MIC90 (Pichia norvegensis): 1 µg/mL (≈ 1.08 µM) | MIC50 (Lecythophora hoffmannii): 0.25 µg/mL (≈ 0.271 µM) | MIC90 (Lecythophora hoffmannii): 1 µg/mL (≈ 1.08 µM) | MIC50 (Cladosporium): 0.25 µg/mL (≈ 0.271 µM) | MIC90 (Cladosporium): 1 µg/mL (≈ 1.08 µM) | MIC50 (Candida parapsilosis): 0.12 µg/mL (≈ 0.13 µM) | MIC90 (Candida parapsilosis): 0.25 µg/mL (≈ 0.271 µM) | MIC50 (Kluyveromyces marxianus): 0.25 µg/mL (≈ 0.271 µM) | MIC90 (Kluyveromyces marxianus): 0.5 µg/mL (≈ 0.541 µM) | MIC50 (Trichosporon jirovecii): 0.5 µg/mL (≈ 0.541 µM) | MIC90 (Trichosporon jirovecii): 8 µg/mL (≈ 8.66 µM) | MIC50 (Saccharomyces cerevisiae): 0.12 µg/mL (≈ 0.13 µM) | MIC90 (Saccharomyces cerevisiae): 0.25 µg/mL (≈ 0.271 µM) | MIC50 (Torulaspora delbrueckii): 0.12 µg/mL (≈ 0.13 µM) | MIC90 (Torulaspora delbrueckii): 1 µg/mL (≈ 1.08 µM) | MIC50 (Neurospora sitophila): 0.5 µg/mL (≈ 0.541 µM) | MIC90 (Neurospora sitophila): > 16 µg/mL | MIC50 [1]: 0.5 µg/mL (≈ 0.541 µM) | MIC90 [1]: > 16 µg/mL | MIC50 (Fusarium proliferatum): 2 µg/mL (≈ 2.16 µM) | MIC90 (Fusarium proliferatum): 4 µg/mL (≈ 4.33 µM) | MIC50 (Rhodotorula mucilaginosa): 0.12 µg/mL (≈ 0.13 µM) | MIC90 (Rhodotorula mucilaginosa): 0.5 µg/mL (≈ 0.541 µM) | MIC50 [2]: 2 µg/mL (≈ 2.16 µM) | MIC90 [2]: > 16 µg/mL | MIC50 (Exophiala dermatitidis): 0.25 µg/mL (≈ 0.271 µM) | MIC90 (Exophiala dermatitidis): 1 µg/mL (≈ 1.08 µM) | MIC50 (Fusarium verticillioides): 2 µg/mL (≈ 2.16 µM) | MIC90 (Fusarium verticillioides): 4 µg/mL (≈ 4.33 µM) | MIC50 [3]: 0.12 µg/mL (≈ 0.13 µM) | MIC90 [3]: 1 µg/mL (≈ 1.08 µM) | MIC50 (Trichosporon dermatis): 0.5 µg/mL (≈ 0.541 µM) | MIC90 (Trichosporon dermatis): 8 µg/mL (≈ 8.66 µM) | MIC50 [4]: 0.06 µg/mL (≈ 0.0649 µM) | MIC90 [4]: 0.5 µg/mL (≈ 0.541 µM) | MIC50 (Aspergillus fumigatus): 0.25 µg/mL (≈ 0.271 µM) | MIC90 (Aspergillus fumigatus): 0.5 µg/mL (≈ 0.541 µM) | MIC50 (Paecilomyces variotii): 0.03 µg/mL (≈ 0.0325 µM) | MIC90 (Paecilomyces variotii): 0.5 µg/mL (≈ 0.541 µM) | MIC50 (Wickerhamomyces anomalus): 0.12 µg/mL (≈ 0.13 µM) | MIC90 (Wickerhamomyces anomalus): 1 µg/mL (≈ 1.08 µM) | MIC50 [5]: 0.25 µg/mL (≈ 0.271 µM) | MIC90 [5]: 1 µg/mL (≈ 1.08 µM) | MIC50 (Rhodotorula glutinis): 0.5 µg/mL (≈ 0.541 µM) | MIC90 (Rhodotorula glutinis): 8 µg/mL (≈ 8.66 µM) | MIC50 (Scytalidium hyalinum): 0.25 µg/mL (≈ 0.271 µM) | MIC90 (Scytalidium hyalinum): 1 µg/mL (≈ 1.08 µM) | MIC50 (Candida albicans): 0.06 µg/mL (≈ 0.0649 µM) | MIC90 (Candida albicans): 0.12 µg/mL (≈ 0.13 µM) | MIC50 [6]: 2 µg/mL (≈ 2.16 µM) | MIC90 [6]: > 16 µg/mL | MIC50 (Fusarium reticulatum): 0.5 µg/mL (≈ 0.541 µM) | MIC90 (Fusarium reticulatum): > 16 µg/mL | MIC50 (Alternaria alternata): 0.5 µg/mL (≈ 0.541 µM) | MIC90 (Alternaria alternata): > 16 µg/mL | MIC50 (Trichosporon asahii): 8 µg/mL (≈ 8.66 µM) | MIC90 (Trichosporon asahii): > 16 µg/mL | MIC50 (Rhizomucor): 2 µg/mL (≈ 2.16 µM) | MIC90 (Rhizomucor): > 16 µg/mL | MIC50 (Fusarium oxysporum): 1 µg/mL (≈ 1.08 µM) | MIC90 (Fusarium oxysporum): 2 µg/mL (≈ 2.16 µM) | MIC50 (Aspergillus terreus): 1 µg/mL (≈ 1.08 µM) | MIC90 (Aspergillus terreus): 4 µg/mL (≈ 4.33 µM) | MIC50 (Trichosporon domesticum): 0.5 µg/mL (≈ 0.541 µM) | MIC90 (Trichosporon domesticum): 8 µg/mL (≈ 8.66 µM) | MIC50 [7]: 0.5 µg/mL (≈ 0.541 µM) | MIC90 [7]: > 16 µg/mL | MIC50 (Paecilomyces lilacinus): > 16 µg/mL | MIC90 (Paecilomyces lilacinus): > 16 µg/mL | MIC50 (Candida orthopsilosis): 0.12 µg/mL (≈ 0.13 µM) | MIC90 (Candida orthopsilosis): 1 µg/mL (≈ 1.08 µM) | MIC50 (Candida metapsilosis): 0.12 µg/mL (≈ 0.13 µM) | MIC90 (Candida metapsilosis): 1 µg/mL (≈ 1.08 µM) | MIC50 ([Candida] intermedia): 0.12 µg/mL (≈ 0.13 µM) | MIC90 ([Candida] intermedia): 1 µg/mL (≈ 1.08 µM) | MIC50 (Scedosporium apiospermum): 4 µg/mL (≈ 4.33 µM) | MIC90 (Scedosporium apiospermum): > 16 µg/mL | MIC50 (Aspergillus sclerotiorum): 0.5 µg/mL (≈ 0.541 µM) | MIC90 (Aspergillus sclerotiorum): > 16 µg/mL | MIC50 (Aspergillus ustus): 0.5 µg/mL (≈ 0.541 µM) | MIC90 (Aspergillus ustus): > 16 µg/mL | MIC50 (Fennellia nivea): 0.5 µg/mL (≈ 0.541 µM) | MIC90 (Fennellia nivea): > 16 µg/mL | MIC50 (Lomentospora prolificans): > 16 µg/mL | MIC90 (Lomentospora prolificans): > 16 µg/mL
